Only a selection was taken, and hits are over-represented in it overall.
GASC1 inh: inhibitors of human demethylase GASC-1 KDM4C; GST-KDM4C 2-372, H3K9me3 peptide, LANCE TR-FRET; inhibition, % at 12.5 µM; Q9H3R0; 96,000 compounds, 0.15% hits;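 active = mean replicate inhibition above about 25%, with at least 55% of replicates also reaching it, limit read from the data, passing the limit was not always enough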
Target sequence (Q9H3R0 2-372 limits assumed): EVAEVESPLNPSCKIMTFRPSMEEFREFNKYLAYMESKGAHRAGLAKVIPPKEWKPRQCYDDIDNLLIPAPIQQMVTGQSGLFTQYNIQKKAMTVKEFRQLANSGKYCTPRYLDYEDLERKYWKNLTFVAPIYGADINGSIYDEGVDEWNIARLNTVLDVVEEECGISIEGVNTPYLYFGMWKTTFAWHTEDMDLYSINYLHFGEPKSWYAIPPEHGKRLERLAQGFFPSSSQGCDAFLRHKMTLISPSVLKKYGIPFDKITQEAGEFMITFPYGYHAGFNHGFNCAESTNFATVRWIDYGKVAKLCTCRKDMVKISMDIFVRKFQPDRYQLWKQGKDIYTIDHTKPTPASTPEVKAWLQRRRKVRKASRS
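System: N-terminal GST-fused human GASC-1 (KDM4C) fragment, residues 2-372; amount: enzyme final amount 10 nM; incubation: reaction 30 min RT, detection step 1 h RT; medium: HEPES buffer, pH 7.5, plus ascorbate; technique: LANCE TR-FRET, Eu antibody, ULight-streptavidin, EDTA, ex 340 nm, em 618/671 nm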
IDH1 R132H inh: IDH1 R132H (human) inhibition | IDH1 R132H reductase, diaphorase/resazurin fluorescence, 60 min | inhibition, % at 10 µM | 70,000 compounds, 0.18% hits | AID 624101; in the data active = inhibition above about 34%;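 note: 0% = DMSO and 100% = no enzyme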
Pf Dd2 inh: blocks growth of Plasmodium falciparum Dd2 parasites. activity change, % at 10 µM. P. falciparum Dd2 growth, SYBR Green, 72 h; hits give low values. 94,000 compounds, 2.3% hits. AID 1159554; in the data active = activity change below about -80%
The depositor's hits bear a star; . = no result shown.

SMILES	GASC1 inh	IDH1 R132H inh	Pf Dd2 inh
COc1ccc2c3c(n(C)c2c1)[C@@H](CO)NCC31CCN(Cc2ccc(F)cc2)CC1	.	.	13.3
COc1cccc(C#Cc2ccc([C@@H]3[C@@H](CO)N(C(=O)C4CCCCC4)[C@H]3C#N)cc2)c1	-2.6	.	-77.6
COc1ccc2c3c(n(C)c2c1)[C@H](CO)N(C(=O)Nc1ccc(F)cc1)CC31CCN(C(=O)c2ccc3c(c2)OCO3)CC1	-1.6	.	-88.2*
C[C@H]1CCCCO[C@H](CN(C)C(=O)Nc2ccc(C(F)(F)F)cc2)[C@@H](C)CN([C@@H](C)CO)C(=O)c2cc(NC(=O)Nc3ccc4c(c3)OCO4)ccc2O1	-0.7	.	-84.6*
Cc1ccccc1S(=O)(=O)N1C[C@@H](O)COC[C@@H]2O[C@@H](CC(=O)NCCc3ccccc3)CC[C@H]21	-1.3	.	-22.6
CCC(=O)N1CC[C@H]2[C@@H]1c1cc(-c3ccc(OC)cc3)ccc1N(C)[C@H]2CO	1.8	.	14.0
C[C@@H]1CN([C@@H](C)CO)C(=O)c2cccc(NC(=O)c3cnccn3)c2O[C@@H]1CN(C)S(=O)(=O)c1cccs1	0.2	.	-13.0
O=C(c1ccc(F)cc1)N1CC(=O)N2[C@@H](CO)[C@H](c3ccc(-c4cccnc4)cc3)[C@@H]2C1	-2.1	.	11.6
COc1cccc(CNC(=O)[C@@H]2[C@@H](CO)[C@@H]3Cn4c(cccc4=O)[C@H]2N3C(=O)C2CCCC2)c1	2.1	.	50.9
CNC[C@H]1Oc2ccc(NC(=O)Nc3ccc(F)cc3)cc2CC(=O)N([C@@H](C)CO)C[C@@H]1C	-0.4	0.3	9.0
C[C@@H]1CCCCO[C@H](CN(C)C(=O)Nc2ccccc2)[C@@H](C)CN([C@@H](C)CO)C(=O)c2cc(NS(=O)(=O)c3ccc(Cl)cc3)ccc2O1	-0.1	.	-89.5*
COc1ccc(NC(=O)Nc2ccc3c(c2)C(=O)N([C@H](C)CO)C[C@H](C)[C@@H](CN(C)CC2CC2)OCCCC[C@@H](C)O3)cc1	0.2	.	-59.4
C[C@@H]1CCCCO[C@@H](CN(C)C(=O)Nc2cccc3ccccc23)[C@@H](C)CN([C@H](C)CO)C(=O)c2cc(NC(=O)Nc3cccc4ccccc34)ccc2O1	-2.4	1.8	-50.8
C[C@H](CO)N1C[C@H](C)[C@H](CN(C)C(=O)Nc2cccc3ccccc23)OCCCC[C@H](C)Oc2ccc(NS(=O)(=O)c3ccc(F)cc3)cc2C1=O	0.7	0.2	-30.9
C[C@@H]1CN([C@@H](C)CO)S(=O)(=O)c2ccc(C3=CCCCC3)cc2O[C@@H]1CN(C)Cc1ccncc1	-0.7	.	-44.3
Cc1noc(C)c1NC(=O)Nc1cccc2c1O[C@@H](CN(C)Cc1ccc(-c3ccccc3)cc1)[C@@H](C)CN([C@H](C)CO)C2=O	-1.6	.	-28.7
COc1ccc2c3c([nH]c2c1)[C@H](CO)N(Cc1ccc(Cl)cc1)CC31CN(Cc2nccs2)C1	1.4	.	-86.2*
C[C@@H]1CN([C@@H](C)CO)C(=O)c2cc(NC(=O)C3CCCCC3)ccc2O[C@@H](C)CCCCO[C@@H]1CN(C)S(=O)(=O)c1ccc(Cl)cc1	-0.8	.	-80.8*
C[C@H]1CN([C@@H](C)CO)C(=O)c2cccc(NC(=O)c3nc4ccccc4s3)c2O[C@H]1CN(C)C(=O)Nc1cccc2ccccc12	10.0	4.5	-27.3
CCNC(=O)C[C@H]1CC[C@H]2[C@H](COc3ccc(NC(=O)C4CCCCC4)cc3C(=O)N2C)O1	-0.3	.	21.1
C[C@@H]1CN([C@H](C)CO)C(=O)c2cccc(NC(=O)Nc3cccc4ccccc34)c2O[C@H]1CN(C)C(=O)Nc1ccc(C(F)(F)F)cc1	1.7	0.1	-42.6
COC(=O)C[C@@H]1CC[C@H]2[C@@H](COC[C@H](O)CN2S(=O)(=O)c2ccc(F)cc2)O1	-0.6	.	27.1
C[C@@H]1CN([C@@H](C)CO)C(=O)c2cc(NC(=O)Nc3cccc4ccccc34)ccc2O[C@@H](C)CCCCO[C@@H]1CN(C)S(=O)(=O)c1cn(C)cn1	-1.8	-0.3	-90.5*
C[C@H]1CCCCO[C@@H](CN(C)C(=O)Nc2ccc(C(F)(F)F)cc2)[C@@H](C)CN([C@@H](C)CO)C(=O)c2cc(NC(=O)Nc3cccc4ccccc34)ccc2O1	-1.3	0.3	-1.4
COc1ccc2c3c([nH]c2c1)[C@@H](CO)N(Cc1ccc(Cl)cc1)CC31CCN(Cc2nccs2)CC1	-0.4	.	-88.0*
SMILES	GASC1 inh	IDH1 R132H inh	Pf Dd2 inh
C[C@@H]1CCCCO[C@@H](CN(C)Cc2ccc(C(=O)Nc3ccccc3N)cc2)[C@@H](C)CN([C@H](C)CO)C(=O)c2cc(NS(C)(=O)=O)ccc2O1	-1.0	-0.3	-71.3
CC(C)C#Cc1cnc2c(c1)C(=O)N([C@H](C)CO)C[C@H](C)[C@H](CN(C)C(=O)c1ccccc1F)O2	.	1.8	-42.5
N#Cc1ccccc1Sc1ccccc1C(=O)Nc1cccc(CCc2ccccn2)c1	.	0.3	.
C[C@@H]1CCCCO[C@@H](CN(C)S(=O)(=O)c2ccc(Cl)cc2)[C@@H](C)CN([C@@H](C)CO)C(=O)c2cc(NC(=O)C3CCCCC3)ccc2O1	-0.9	-0.7	-80.9*
CO[C@H]1CN(C)C(=O)c2ccc(NC(=O)c3nc4ccccc4s3)cc2OC[C@H](C)N(Cc2ccncc2)C[C@@H]1C	2.0	3.4	-93.4*
C/C=C/c1ccc([C@H]2[C@H](CO)N(c3nc(CC)cs3)[C@H]2CNC(C)C)cc1	-0.3	.	-80.7*
C[C@@H]1CCCCO[C@H](CN(C)Cc2ccc(Cl)c(Cl)c2)[C@H](C)CN([C@@H](C)CO)C(=O)c2cc(NC(=O)Nc3ccccc3)ccc2O1	-2.8	0.7	-84.9*
C[C@H](CO)N1C[C@H](C)[C@@H](CN(C)S(C)(=O)=O)OCCCC[C@H](C)Oc2ccc(N(C)C)cc2C1=O	13.3	.	-6.6
Cc1ccc(S(=O)(=O)N(C)C[C@H]2Oc3cc(-c4cccc(F)c4)ccc3S(=O)(=O)N([C@@H](C)CO)C[C@@H]2C)cc1	45.1*	86.8*	-47.9
COc1ccc2c3c(n(C)c2c1)[C@@H](CO)N(C(=O)Nc1ccc(F)cc1)CC31CN(Cc2ccccn2)C1	3.5	.	-56.8
O=C(C[C@H]1CC[C@@H]2[C@H](COC[C@H](O)CN2Cc2cc(F)ccc2F)O1)NCc1ccccc1	0.5	.	-6.3
C[C@@H]1CN([C@@H](C)CO)C(=O)c2cc(NS(=O)(=O)c3ccc(F)cc3)ccc2O[C@@H](C)CCCCO[C@@H]1CN(C)C(=O)Nc1cccc2ccccc12	-0.2	.	-86.0*
C[C@@H]1CCCCO[C@@H](CN(C)S(=O)(=O)c2ccc(F)cc2)[C@H](C)CN([C@@H](C)CO)C(=O)c2cc(NC(=O)Nc3cccc4ccccc34)ccc2O1	-0.4	.	-42.2
CCCNC(=O)N1CC2(CCN(S(=O)(=O)c3ccc(OC)cc3)CC2)c2c(n(C)c3cc(OC)ccc23)[C@@H]1CO	-1.1	.	-86.0*
Cc1ccccc1S(=O)(=O)N1[C@H](CO)[C@@H](c2ccc(C#CC3CC3)cc2)[C@@H]1C#N	0.8	.	-86.9*
CNC[C@H]1Oc2cc(C#Cc3cccc(OC)c3)ccc2S(=O)(=O)N([C@@H](C)CO)C[C@@H]1C	-1.2	-4.2	-45.7

Screens deposited in PubChem BioAssay by Broad Institute.
